Screening results: PubChem, Johns Hopkins Ion Channel Center
An excerpt weighted towards active compounds, which were near 2.3% of everything screened.
TRPC4 inh – inhibitors of mouse TRPC4 channel, primary screen, Fluo4 calcium, HEK293 TRPC4beta/mu-opioid cells. Short transient receptor potential channel 4 (Mus musculus), Q9QUQ5. DAMGO-evoked Fluo4 calcium flux; stronger effect = lower value. B-score at 10 µM. 300,000 tested, 0.39% active;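 active means B-score over 3 SD under the library average, no early fluorescence shift, positive overall ratio signal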
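Material: HEK293 cells with stable TRPC4beta plus mu-opioid receptor expression / Probe or stimulus: DAMGO in two steps, submaximal then maximal / Compound: single concentration per test compound / Technique: kinetic Fluo4 fluorescence imaging of calcium influx / Read-out: per-well B score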
TRPC6 act – mouse TRPC6 channel activators, primary screen, cell-based, HEK293, membrane potential dye; 310,000 tested, 0.13% active; HEK293-TRPC6 membrane potential dye fluorescence; stronger effect = higher value; B-score at 10 µM; Short transient receptor potential channel 6 (Mus musculus), Q61143;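 active means B-score of the integrated fluorescence ratio above library mean plus 3 SD, and starting fluorescence ratio within library mean plus 5 SD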;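 further: higher score means more depolarization so channel activation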
Target sequence (Q61143 whole entry, looked up): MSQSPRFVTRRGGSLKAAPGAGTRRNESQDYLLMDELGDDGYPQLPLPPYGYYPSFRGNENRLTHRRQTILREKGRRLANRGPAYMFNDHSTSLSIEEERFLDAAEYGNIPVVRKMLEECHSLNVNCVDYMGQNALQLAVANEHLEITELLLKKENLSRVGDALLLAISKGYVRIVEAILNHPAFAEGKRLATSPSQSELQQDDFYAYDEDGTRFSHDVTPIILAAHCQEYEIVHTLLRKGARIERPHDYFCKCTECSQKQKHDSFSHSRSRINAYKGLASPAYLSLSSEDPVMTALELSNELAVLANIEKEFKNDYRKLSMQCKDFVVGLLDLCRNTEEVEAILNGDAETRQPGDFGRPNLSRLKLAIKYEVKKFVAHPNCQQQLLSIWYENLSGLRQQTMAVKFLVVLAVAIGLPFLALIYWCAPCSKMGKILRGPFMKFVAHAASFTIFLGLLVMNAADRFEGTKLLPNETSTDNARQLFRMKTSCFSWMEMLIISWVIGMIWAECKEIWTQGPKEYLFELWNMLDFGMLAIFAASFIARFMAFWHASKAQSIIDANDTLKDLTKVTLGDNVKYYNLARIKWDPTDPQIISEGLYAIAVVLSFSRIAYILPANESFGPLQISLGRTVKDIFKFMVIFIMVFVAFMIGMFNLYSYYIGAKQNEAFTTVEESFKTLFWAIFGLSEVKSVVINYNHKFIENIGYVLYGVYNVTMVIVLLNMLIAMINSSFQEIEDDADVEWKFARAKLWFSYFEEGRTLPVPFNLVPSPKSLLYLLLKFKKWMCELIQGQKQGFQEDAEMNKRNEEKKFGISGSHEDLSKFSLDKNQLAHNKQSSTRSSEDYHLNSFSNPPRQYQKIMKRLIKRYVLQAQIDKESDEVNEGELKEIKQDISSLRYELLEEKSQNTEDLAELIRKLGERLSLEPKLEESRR
TRPC4 PAM – positive allosteric modulators of TRPC4, primary screen, cell-based, mouse TRPC4beta, HEK293 mu-opioid, Fluo-4 calcium. DAMGO EC20, Fluo-4 Ca2+ flux; stronger effect = higher value. B-score at 10 µM. 310,000 tested, 0.42% active. AID 2227, 2009;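 active means B-score of calcium response area above 5 SD of library B-scores, with initial fluorescence ratio within 5 SD of library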
TRPC6 inhibitor – mouse TRPC6 channel inhibitors, primary screen, cell-based, HEK293, membrane potential dye; B-score at 10 µM; Short transient receptor potential channel 6 (Mus musculus), Q61143; ACh-evoked depolarization; stronger effect = lower value; 310,000 tested, 1.1% active;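 active means B-score under library mean minus 3 SD, initial fluorescence not abnormally high, positive integrated signal ratio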;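 further: B-score derived from integrated fluorescence ratio over the kinetic read; more negative B-score means stronger inhibition of depolarization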
TRPC4 act – activators of mouse TRPC4 channel, primary screen, Fluo4 calcium, HEK293 TRPC4beta/mu-opioid cells; Fluo4 calcium fluorescence; stronger effect = higher value; B-score at 10 µM; AID 2237, 2010; Short transient receptor potential channel 4 (Mus musculus), Q9QUQ5; 310,000 tested, 0.49% active;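 active means B-score above 5 SD of library B-scores, and initial fluorescence ratio not above library mean plus 5 SD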;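 further: positive B-score marks a calcium rise read as TRPC4 activation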
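System – HEK293 cells stably co-expressing mouse TRPC4beta and mu-opioid receptor · Signal – Fluo4 calcium-sensitive dye fluorescence, kinetic, 1 Hz baseline · Benchmarks – buffer (low) and maximal DAMGO (high) · Read-out – B score of integrated fluorescence ratio per well · Incubation – dye loading 45 min room temperature, 110 s kinetic read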
TRPC4 sel inh 2 – second selectivity test of TRPC6 inhibitors: effect on mouse TRPC4; shares compounds with TRPC6 inhibitor; HEK293 TRPC4/MOR, membrane potential dye fluorescence; channel activated by saturating DAMGO dose; inhibition, % at 10 µM; 920 tested, 42% active; AID 2776;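 active means compounds whose fluorescence signal differed from control wells by over 3 SD, either direction, in both duplicate plates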
TRPC4 spec – mouse TRPC4 modulation by TRPC6 hits, confirmation, selectivity assay for TRPC6 inhibitor project, cell-based, HEK293 TRPC4/mu-opioid, membrane potential dye; shares compounds with TRPC6 inhibitor; membrane potential fluorescence; activity change, negative = inhibition, % at 10 µM; 920 tested, 61% active; AID 2777, 2010;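 active means rise or fall in signal beyond 3 SD of buffer-only wells in both replicate plates, either sign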;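 further: integrated kinetic ratio of fluorescence range over baseline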
HEK293 MPD ctr 2-1 – nonspecific membrane potential effects, parental HEK293, confirmation, counter-screen for TRPC6 inhibitor project, cell-based, second counter screen. shares compounds with TRPC6 inhibitor. parental HEK293 membrane potential dye fluorescence; maximal acetylcholine challenge after compound addition. signal change vs control, % at 10 µM. 920 tested, 31% active. AID 2779, 2010;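 active means membrane potential signal moving either way by over 3 SD of the maximum-effect control, in both duplicate plates, meaning non-specific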
HEK293 MPD ctr-1 – membrane potential modulation in parental HEK293, confirmation, counter-screen for TRPC6 inhibitor project, cell-based; shares compounds with TRPC6 inhibitor; parental HEK293 membrane potential dye fluorescence; membrane potential signal change, % at 10 µM; 920 tested, 60% active; AID 2780, 2010;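 active means membrane potential signal shifting up or down by more than 3 SD of buffer-only wells, on both duplicate plates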
HEK293 MPD ctr-2 – parental HEK293 membrane potential modulation, confirmation, counter-screen for TRPC6 modulator project, cell-based; shares compounds with TRPC6 inhibitor; membrane potential dye fluorescence; membrane potential signal change, % at 10 µM; 2,400 tested, 51% active;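 active means membrane potential signal moves up or down beyond 5 SD from buffer-only wells, on both duplicate plates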
HEK293 MPD ctr 2-2 – second check of TRPC6 modulator effects in parental HEK293 cells; 2,400 tested, 14% active; inhibition, % at 10 µM; AID 488926; membrane potential dye fluorescence; after compound, maximal acetylcholine stimulation; shares compounds with TRPC6 inhibitor;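 active means membrane potential signal drops by more than 5 SD from the mean control signal, in both duplicate plates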
TRPC4/MOR mod – TRPC4 modulation by TRPC6 hit compounds, confirmation, selectivity assay for TRPC6 modulator project, cell-based, HEK293 TRPC4/mu-opioid, membrane potential dye, mouse; shares compounds with TRPC6 inhibitor; membrane potential fluorescence; percent change from control (negative = decrease, positive = increase), % at 10 µM; 2,400 tested, 69% active; AID 488927, 2010;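 active means membrane potential signal moved up or down beyond 5 SD of buffer control wells, in both duplicate plates, actives on both sides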
TRPC4 ctr inh 2 – second selectivity test of TRPC6 modulators against mouse TRPC4. 2,400 tested, 55% active. HEK293 TRPC4/mu-opioid, membrane potential dye fluorescence; stimulated with maximal-effect DAMGO. inhibition, % at 10 µM. AID 488928. shares compounds with TRPC6 inhibitor;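 active means drop in membrane potential signal beyond 5 SD of the control wells in both duplicate plates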;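 further: TRPC4 counter screen for TRPC6 hits run under conditions tuned for TRPC6 not TRPC4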
TRPC6 block conf – mouse TRPC6 channel inhibitors, confirmation, HEK293 cells, membrane potential dye, duplicate; 3,300 tested, 43% active; ACh-evoked depolarization; shares compounds with TRPC6 inhibitor; inhibition, % at 10 µM;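 active means fluorescence ratio falls more than 5 SD below the full-stimulation control mean, in both duplicate runs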;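 further: integrated fluorescence ratio of peak minus minimum over baseline after agonist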
TRPC6 act conf – mouse TRPC6 channel activators, confirmation, HEK293 cells, membrane potential dye, duplicate | shares compounds with TRPC6 inhibitor | HEK293-TRPC6 membrane potential dye fluorescence, FDSS | activation, % at 10 µM | 2,800 tested, 11% active;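 active means ratio signal rise beyond 5 SD above unstimulated control wells' mean, seen in both duplicate runs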
Of the large screens only hits and unclear results are named; the others gave an inactive call (follow-up assays come after a bar, where shown).

COc1ccc(C)cc1NCc1ccc([N+](=O)[O-])cc1	none
CSc1ccc2c(c1)N(CCC1CCCCN1C)c1ccccc1S2 (stereo not given)	TRPC6 inhibitor -6 | HEK293 MPD ctr-2 inactive | HEK293 MPD ctr 2-2 59% | TRPC4/MOR mod inactive | TRPC4 ctr inh 2 85% | TRPC6 block conf 67% | TRPC6 act conf inactive
CC(C)N(CC#CC(O)(c1ccccc1)c1ccccc1)CCO	none
C/C(=N\NC1=NCCN1)c1ccc(N)c([N+](=O)[O-])c1	TRPC6 inhibitor -6 | HEK293 MPD ctr-2 inactive | HEK293 MPD ctr 2-2 108% | TRPC4/MOR mod inactive | TRPC4 ctr inh 2 32% | TRPC6 block conf 48% | TRPC6 act conf inactive
Cc1oc(-c2ccc(Cl)cc2)nc1CS(=O)CC(=O)NC1CCCC1 (stereo not given)	none
CCOC(=O)CN(C(=O)c1snc(C(N)=O)c1N)C(C(=O)NC1CCCCC1)c1ccc(F)cc1 (stereo not given)	none
COC(=O)c1ccccc1NC(=O)CNCCc1ccc(OC)c(OC)c1	none
CCOc1cc(/C=N/NC(=O)c2ccccn2)ccc1OC(=O)c1ccc(F)cc1	TRPC6 inhibitor -5.3 | HEK293 MPD ctr-2 inactive | HEK293 MPD ctr 2-2 inactive | TRPC4/MOR mod inactive | TRPC4 ctr inh 2 inactive | TRPC6 block conf inactive | TRPC6 act conf inactive
COC(=O)C1CCN(C2=C(NS(=O)(=O)c3ccc(Cl)cc3)C(=O)c3ccccc3C2=O)CC1	TRPC6 inhibitor -6.86 | TRPC4 sel inh 2 80.0% | TRPC4 spec -17.9% | HEK293 MPD ctr 2-1 inactive | HEK293 MPD ctr-1 -249.5% | TRPC6 block conf inactive | TRPC6 act conf inactive
C=C(C)Cc1c(C)c(C#N)c2nc3ccccc3n2c1NCCCN(C)C	TRPC6 inhibitor -7.2 | TRPC4 sel inh 2 48% | TRPC4 spec -16% | HEK293 MPD ctr 2-1 inactive | HEK293 MPD ctr-1 -354% | TRPC6 block conf inactive | TRPC6 act conf inactive
Cc1cccc(N=Nc2cnc(N)s2)c1	none
CC(=O)N(C)c1nnc(-c2cnccn2)s1	TRPC6 inhibitor -6.5 | HEK293 MPD ctr-2 -234% | HEK293 MPD ctr 2-2 inactive | TRPC4/MOR mod -32% | TRPC4 ctr inh 2 inactive | TRPC6 block conf inactive | TRPC6 act conf inactive
Cc1ccccc1NC(=O)CC(O)(C(F)(F)F)C(F)(F)F	none
CSCCC(NS(=O)(=O)c1ccc(C)cc1)C(=O)N1CC=C(c2ccccc2)CC1 (stereo not given)	none
O=C(c1ccco1)N1CCN(C(=O)c2ccccc2Oc2ccccc2)CC1	TRPC6 inhibitor -8.1 | TRPC4 sel inh 2 inactive | TRPC4 spec 13% | HEK293 MPD ctr 2-1 inactive | HEK293 MPD ctr-1 6.7% | TRPC6 block conf 62%
CCN(CC)CCn1nc2c3c(cccc3c1=O)-c1ccccc1-2	TRPC6 inhibitor -5.8 | HEK293 MPD ctr-2 -78% | HEK293 MPD ctr 2-2 inactive | TRPC4/MOR mod -18% | TRPC4 ctr inh 2 55% | TRPC6 block conf 40% | TRPC6 act conf inactive
O=[N+]([O-])c1ccccc1NC1CCN(Cc2ccccc2)CC1	none
O=C(Nc1ccc(-n2cnnn2)cc1)c1cn2ccccc2n1	TRPC6 inhibitor -5.09 | HEK293 MPD ctr-2 inactive | HEK293 MPD ctr 2-2 inactive | TRPC4/MOR mod inactive | TRPC4 ctr inh 2 inactive | TRPC6 block conf inactive | TRPC6 act conf inactive
O=C(O)C1CC=CCC1C(=O)NC1CCCCC1 (stereo not given)	none
CC(=O)c1cn(S(=O)(=O)c2ccccc2)c2ccccc12	none
Cc1ccc(N2C(=O)N3[C@H](c4ccc(F)cc4)[C@@H]4C(=O)N(C5CCCCC5)C(=O)[C@@H]4[C@]3(C)C2=O)cc1	none
CC(C)(C)OC(=O)NC(CNCc1ccccc1)Cc1ccccc1 (stereo not given)	TRPC6 inhibitor -5.33 | HEK293 MPD ctr-2 136.0% | HEK293 MPD ctr 2-2 inactive | TRPC4/MOR mod 24.5% | TRPC4 ctr inh 2 34.0% | TRPC6 block conf inactive
COCCN(C(=O)Cn1nnc2ccccc21)C(C(=O)NC1CCCC1)c1ccc(OC)cc1OC (stereo not given)	TRPC6 act 20 | HEK293 MPD ctr-2 600% | HEK293 MPD ctr 2-2 194% | TRPC4/MOR mod 118% | TRPC4 ctr inh 2 inactive | TRPC6 act conf 311%
